Results: ChEMBL document CHEMBL1130347, “Lanthionine-somatostatin analogs: synthesis, characterization, biological activity, and enzymatic stability studies” (J Med Chem, 1997)
Bridge positions count the residues as written; N and C are the ends. Square brackets hold non-standard residues; d marks the D form. Peptide text beside a SMILES is read from it. * marks the point of attachment. Threoninol(2S,3R) = C[C@@H](O)[C@H](CO)N*

Columns and labels:
Rattus norvegicus = species: Rattus norvegicus; assay: Tested for inhibition of growth hormone (GH)release from primary cultures of male rat anterior pituitary cells; assay type: functional, cell-based; conditions: Pituitary gland cell
[1] = molecular target: Somatostatin receptor type 2 (Mus musculus, UniProt P30875); assay: Tested for inhibition of radioligand binding to cloned somatostatin receptor mSSTR2b
Somatostatin receptor type 2, sequence (P30875 whole entry): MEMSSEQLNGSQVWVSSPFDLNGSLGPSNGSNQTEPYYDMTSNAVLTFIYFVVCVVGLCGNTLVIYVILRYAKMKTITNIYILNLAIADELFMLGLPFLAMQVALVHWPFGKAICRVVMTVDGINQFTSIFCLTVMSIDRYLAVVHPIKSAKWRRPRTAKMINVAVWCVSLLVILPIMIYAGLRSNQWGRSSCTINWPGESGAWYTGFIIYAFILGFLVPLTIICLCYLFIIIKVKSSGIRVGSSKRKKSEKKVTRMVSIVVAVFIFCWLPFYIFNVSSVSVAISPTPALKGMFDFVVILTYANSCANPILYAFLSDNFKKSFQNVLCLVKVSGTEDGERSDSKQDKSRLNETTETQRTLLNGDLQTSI

[2] = molecular target: Somatostatin receptor type 3 (Mus musculus, UniProt P30935); assay: Tested for inhibition of radioligand binding to cloned somatostatin receptor mSSTR3
Somatostatin receptor type 3, sequence (P30935 whole entry): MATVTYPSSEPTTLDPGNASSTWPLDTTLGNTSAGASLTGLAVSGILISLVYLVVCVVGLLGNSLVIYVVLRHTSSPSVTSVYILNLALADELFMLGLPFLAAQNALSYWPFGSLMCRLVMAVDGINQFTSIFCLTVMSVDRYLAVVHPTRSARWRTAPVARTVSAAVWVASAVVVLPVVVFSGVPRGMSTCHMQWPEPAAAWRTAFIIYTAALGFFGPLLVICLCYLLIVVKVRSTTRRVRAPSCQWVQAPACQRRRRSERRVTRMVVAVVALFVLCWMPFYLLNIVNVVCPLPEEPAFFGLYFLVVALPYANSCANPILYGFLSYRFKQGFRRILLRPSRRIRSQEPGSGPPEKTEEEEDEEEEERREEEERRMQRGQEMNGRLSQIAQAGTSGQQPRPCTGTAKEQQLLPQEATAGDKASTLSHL

[3] = molecular target: Somatostatin receptor type 4 (Homo sapiens, UniProt P31391); assay: Tested for inhibition of radioligand binding to cloned somatostatin receptor hSSTR4
Somatostatin receptor type 4, sequence (P31391 whole entry): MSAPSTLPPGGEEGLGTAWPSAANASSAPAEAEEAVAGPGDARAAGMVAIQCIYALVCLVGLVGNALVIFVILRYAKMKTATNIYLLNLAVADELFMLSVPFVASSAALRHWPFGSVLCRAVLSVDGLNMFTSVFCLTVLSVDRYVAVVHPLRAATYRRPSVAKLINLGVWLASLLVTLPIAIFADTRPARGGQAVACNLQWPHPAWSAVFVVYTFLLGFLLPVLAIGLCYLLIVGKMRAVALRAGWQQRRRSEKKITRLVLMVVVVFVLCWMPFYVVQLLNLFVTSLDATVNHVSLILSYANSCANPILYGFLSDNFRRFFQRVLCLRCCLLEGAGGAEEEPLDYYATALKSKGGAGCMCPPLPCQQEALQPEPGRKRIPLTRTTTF

[4] = molecular target: T1, Somatostatin receptor type 5 (Rattus norvegicus, UniProt P30938); assay: Tested for inhibition of radioligand binding to cloned somatostatin receptor rSSTR5
T1 sequence (P30938 whole entry): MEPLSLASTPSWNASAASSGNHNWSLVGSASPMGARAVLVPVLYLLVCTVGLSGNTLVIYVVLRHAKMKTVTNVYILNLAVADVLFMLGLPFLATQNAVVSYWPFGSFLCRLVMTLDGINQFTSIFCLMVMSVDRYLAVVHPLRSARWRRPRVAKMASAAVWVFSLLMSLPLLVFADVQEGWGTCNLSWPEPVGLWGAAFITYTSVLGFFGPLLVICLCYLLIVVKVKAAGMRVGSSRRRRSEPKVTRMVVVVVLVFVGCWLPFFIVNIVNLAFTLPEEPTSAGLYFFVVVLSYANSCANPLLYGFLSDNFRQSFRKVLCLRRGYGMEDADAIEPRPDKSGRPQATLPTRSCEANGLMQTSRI

[5] = molecular target: Somatostatin receptor type 5 (Homo sapiens, UniProt P35346); assay: Tested for inhibition of radioligand binding to cloned somatostatin receptor hSSTR5
Somatostatin receptor type 5 (Homo sapiens, UniProt P35346), sequence (P35346 whole entry): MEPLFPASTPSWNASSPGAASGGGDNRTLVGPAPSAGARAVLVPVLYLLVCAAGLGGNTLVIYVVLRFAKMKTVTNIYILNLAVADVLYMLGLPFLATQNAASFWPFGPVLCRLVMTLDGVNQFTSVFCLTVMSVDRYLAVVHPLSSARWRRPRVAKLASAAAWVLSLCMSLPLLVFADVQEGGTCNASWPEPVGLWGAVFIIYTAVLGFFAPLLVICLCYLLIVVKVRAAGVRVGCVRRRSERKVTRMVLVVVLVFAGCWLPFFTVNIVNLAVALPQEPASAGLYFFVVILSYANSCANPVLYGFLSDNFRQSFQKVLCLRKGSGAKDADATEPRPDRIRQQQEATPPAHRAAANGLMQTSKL

[6] = half-life of compound; assay type: ADME
Method in brief: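 Aliquots taken at 5, 15, 30, 45, 60 and 90 min were quenched in ice-cold 1 M acetic acid and centrifuged. Remaining peptide was measured by microbore RP-HPLC at 216 nm against homogenate calibration. A pseudo-first-order exponential fit gave k, and half-life = 0.693/k.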

Structure (SMILES)	IC50 [1]	IC50 [2]	IC50 [3]	IC50 (Rattus norvegicus)	other results
C[C@@H](O)[C@@H]1NC(=O)[C@H](CCCCN)NC(=O)[C@@H](Cc2c[nH]c3ccccc23)NC(=O)[C@H](Cc2ccccc2)NC(=O)[C@@H](N)CSC[C@@H](C(=O)O)NC1=O [listing 1 of 2 here]				> 1000 nM	
C[C@@H](O)[C@H]1NC(=O)[C@H](CCCCN)NC(=O)[C@@H](Cc2c[nH]c3ccccc23)NC(=O)[C@H](Cc2ccccc2)NC(=O)[C@@H](N)CSC[C@H](C(=O)O)NC1=O					IC50 [4]: 500 nM
C[C@@H](O)[C@H](NC(=O)[C@@H]1CSC[C@H](NC(=O)[C@H](N)Cc2ccccc2)C(=O)N[C@@H](Cc2ccccc2)C(=O)N[C@H](Cc2c[nH]c3ccccc23)C(=O)N[C@@H](CCCCN)C(=O)N[C@@H]([C@@H](C)O)C(=O)N1)C(N)=O [listing 1 of 2 here]					IC50 [5]: 4.92 nM
C[C@@H](O)[C@H](NC(=O)[C@@H]1CSC[C@H](NC(=O)[C@H](N)Cc2ccccc2)C(=O)N[C@@H](Cc2ccccc2)C(=O)N[C@H](Cc2c[nH]c3ccccc23)C(=O)N[C@@H](CCCCN)C(=O)N[C@@H]([C@@H](C)O)C(=O)N1)C(N)=O [listing 2 of 2 here]	16.6 nM	> 1000 nM	> 1000 nM		
C[C@@H](O)[C@H](NC(=O)[C@@H]1CSC[C@@H](NC(=O)[C@H](N)Cc2ccccc2)C(=O)N[C@H](Cc2ccccc2)C(=O)N[C@@H](Cc2c[nH]c3ccccc23)C(=O)N[C@H](CCCCN)C(=O)N[C@@H]([C@@H](C)O)C(=O)N1)C(N)=O				70 nM	
C[C@@H](O)[C@H](CO)NC(=O)[C@@H]1CSSC[C@H](NC(=O)[C@H](N)Cc2ccccc2)C(=O)N[C@@H](Cc2ccccc2)C(=O)N[C@H](Cc2c[nH]c3ccccc23)C(=O)N[C@@H](CCCCN)C(=O)N[C@@H]([C@@H](C)O)C(=O)N1 (H-[dF]CF[dW]KTC-{Threoninol(2S,3R)}; disulfide 2-7)	0.28 nM	3 nM		0.52 nM	IC50 [4]: 1.04 nM; half-life [6]: 12.5 h
C[C@H](N)C(=O)NCC(=O)N[C@H]1CSSC[C@@H](C(=O)O)NC(=O)[C@H](CO)NC(=O)[C@H]([C@@H](C)O)NC(=O)[C@H](Cc2ccccc2)NC(=O)[C@H]([C@@H](C)O)NC(=O)[C@H](CCCCN)NC(=O)[C@H](Cc2c[nH]c3ccccc23)NC(=O)[C@H](Cc2ccccc2)NC(=O)[C@H](Cc2ccccc2)NC(=O)[C@H](CC(N)=O)NC(=O)[C@H](CCCCN)NC1=O [SOMATOSTATIN]				0.52 nM	

Further lines, with some results ahead:

IC50 [1]	IC50 [2]	IC50 [3]	Structure (SMILES)	IC50 (Rattus norvegicus)	other results
> 1000 nM	> 1000 nM	> 1000 nM	C[C@@H](O)[C@@H]1NC(=O)[C@H](CCCCN)NC(=O)[C@@H](Cc2c[nH]c3ccccc23)NC(=O)[C@H](Cc2ccccc2)NC(=O)[C@@H](N)CSC[C@@H](C(=O)O)NC1=O [listing 2 of 2 here]		
13.6 nM			C[C@@H](O)[C@@H]1NC(=O)[C@H](CCCCN)NC(=O)[C@@H](Cc2c[nH]c3ccccc23)NC(=O)[C@H](Cc2ccccc2)NC(=O)[C@@H](NC(=O)[C@H](N)Cc2ccccc2)CSSC[C@@H](C(=O)O)NC1=O		
	> 1000 nM	> 1000 nM	C[C@@H](O)[C@H]1NC(=O)[C@H](CCCCN)NC(=O)[C@@H](Cc2c[nH]c3ccccc23)NC(=O)[C@H](Cc2ccccc2)NC(=O)[C@@H](NC(=O)[C@@H](N)Cc2ccccc2)CSSC[C@H](C(=O)O)NC1=O		
> 1000 nM	> 1000 nM	> 1000 nM	C[C@@H](O)[C@@H]1NC(=O)[C@H](CCCCN)NC(=O)[C@@H](Cc2c[nH]c3ccccc23)NC(=O)[C@H](Cc2ccccc2)NC(=O)[C@@H](NC(=O)[C@H](N)Cc2ccccc2)CSC[C@@H](C(=O)O)NC1=O	> 1000 nM	
